Screens as filed in PubChem BioAssay.
Only some compounds are listed: those with a hit (about 4.5% of all), similar ones and a draw of the others.
TAAR1 antag: human TAAR1 antagonism; CHO RD-HGA16 TAAR1, Fluo-8 calcium fluorescence, antagonist; inhibition, % at 3 µM; 360,000 compounds, 1.5% hits; AID 624466;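 active = inhibition above a per-plate cutoff, the mean inhibition of test compounds on that plate plus 3 SD, cut at about 49% in these data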;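 also: 0% = DMSO plus EC80 beta-PEA response and 100% = DMSO alone without agonist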
Target sequence (Q96RJ0 whole entry, looked up): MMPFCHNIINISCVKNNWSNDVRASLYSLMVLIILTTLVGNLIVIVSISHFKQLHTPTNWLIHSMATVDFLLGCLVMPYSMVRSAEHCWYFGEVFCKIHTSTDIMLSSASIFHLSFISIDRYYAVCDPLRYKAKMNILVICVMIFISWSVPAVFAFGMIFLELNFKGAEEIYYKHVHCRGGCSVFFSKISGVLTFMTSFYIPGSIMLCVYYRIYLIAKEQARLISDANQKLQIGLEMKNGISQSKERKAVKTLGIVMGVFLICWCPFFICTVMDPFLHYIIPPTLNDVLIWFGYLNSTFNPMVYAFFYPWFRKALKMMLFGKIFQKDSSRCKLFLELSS
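Test system – hTAAR1-expressing CHO RD-HGA16 cells, Gα16-coupled · Also added – β-PEA at EC80 concentration, post-compound challenge · Compound – 3 µM, single point · Incubation – dye loading 75 min at 37 °C, then 30 min room temperature · Measured by – Fluo-8 intracellular calcium dye fluorescence, real-time kinetic reads · Benchmarks – vehicle and agonist controls · Replicates – singlicate, one well per test compound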
TAAR1 ag: agonists of human TAAR1; CHO RD-HGA16 TAAR1, Fluo-8 calcium fluorescence; vehicle wells 0%, saturating PEA agonist 100%; activation, % at 3 µM; Q96RJ0; 360,000 compounds, 0.99% hits;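 active = activation above the mean activation of all test compounds in the run plus 3 SD, cut at about 38% in these data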
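Benchmarks: low control DMSO, high control PEA (EC100); System: CHO RD-HGA16 cells carrying human TAAR1 plus Gα16; Detection: Fluo-8 fluorescence, 5 s baseline then 140 s kinetic read; Schedule: 17-24 h plating, Fluo-8 75 min 37 °C, 30 min RT; Read-out basis: % activation from peak over basal fluorescence ratio, DMSO-to-PEA scaled.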
CHO parental Ca: counter-screen: ATP calcium response change in parental CHO cells. 330,000 compounds, 0.63% hits. parental CHO-K1, ATP-induced calcium, Fluo-8 fluorescence. inhibition, % at 5.6 µM. AID 463079;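 active = inhibition above that plate's mean sample inhibition plus 3 SD, cut at about 26% in these data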;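 also: 0% = ATP-challenged DMSO wells and 100% = DMSO wells without ATP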
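Measured by: calcium-sensitive Fluo-8 fluorescence / Test system: CHO parental line / Controls: ATP-challenged DMSO wells low, unchallenged DMSO wells high / Measure: % inhibition / Compound: single nominal dose of 5.6 µM per compound / Replicates: single well per compound, no replicates / Reagent: ATP as calcium-mobilizing challenge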
GPR7 antag: human neuropeptides B/W receptor 1 antagonism | inhibition, % at 4.4 µM | 290,000 compounds, 1.1% hits | AID 1861 | P48145 | GPR7-expressing cells, fluorescence antagonist assay; in the data active = inhibition above about 16%, passing the limit was not always enough;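 also: cells stimulated with the agonist NPW; 0% = agonist with vehicle and 100% = vehicle without agonist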
OX1R antag-1: OX1R (human) antagonism | O43613 | OX1R-expressing cells, FRET antagonist read-out | inhibition, % at 6.6 µM | 330,000 compounds, 1.8% hits | AID 485270; in the data active = inhibition mostly above about 38%, no sharp cut-off; inactive = mostly below about 40%;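 also: 0% = agonist challenge alone and 100% = reference antagonist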
Target sequence (O43613 whole entry, looked up): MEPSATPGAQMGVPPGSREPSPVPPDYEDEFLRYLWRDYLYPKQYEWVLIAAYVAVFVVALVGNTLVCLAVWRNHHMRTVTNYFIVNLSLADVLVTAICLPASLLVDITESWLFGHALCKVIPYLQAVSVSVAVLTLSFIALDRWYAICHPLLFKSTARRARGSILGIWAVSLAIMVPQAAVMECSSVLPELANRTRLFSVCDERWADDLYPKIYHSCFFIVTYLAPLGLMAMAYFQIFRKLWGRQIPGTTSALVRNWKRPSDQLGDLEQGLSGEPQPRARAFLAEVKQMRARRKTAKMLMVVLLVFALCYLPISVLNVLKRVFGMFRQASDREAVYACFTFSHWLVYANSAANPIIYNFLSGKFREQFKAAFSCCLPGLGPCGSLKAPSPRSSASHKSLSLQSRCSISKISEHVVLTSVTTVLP
OX1R antag-2: human HCRTR1 antagonism | O43613 | CHO/OX1R cells, Fluo-8 calcium fluorescence, orexin A | inhibition, % at 5 µM | 330,000 compounds, 0.43% hits | AID 434989;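 active = inhibition above its plate's threshold, mean inhibition of all tested compounds on the plate plus 3 SD, cut at about 37% in these data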;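 also: 0% = orexin A challenge wells and 100% = SB-334867-A antagonist wells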
TAAR1 ag conf: human TAAR1 agonism, confirmed; shares compounds with TAAR1 ag; CHO RD-HGA16 TAAR1, Fluo-8 calcium fluorescence; scaled: DMSO 0%, maximal phenethylamine 100%; activation, % at 3 µM; 2,400 compounds, 82% hits;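 active = activation above a cutoff set at the run's mean compound activation plus 3 SD, cut at about 39% in these data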
Ga16 ag counter: nonselective agonism, TAAR1 counter-screen; shares compounds with TAAR1 ag; CHO-Ga16 parental, Fluo-8 calcium fluorescence; normalized to maximal ATP response, DMSO zero; activation, % at 3 µM; 2,400 compounds, 50% hits;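 active = activation above the run cutoff, the mean activation over all tested wells plus 3 SD, cut at about 12% in these data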;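 also: 0% = DMSO wells and 100% = maximal ATP response on the peak over basal ratio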
TAAR1 desensitize: counter-screen for human TAAR1 agonists: agonists that desensitize TAAR1 | shares compounds with TAAR1 ag | 2,400 compounds, 46% hits | inhibition, % at 3 µM | CHO RD-HGA16 hTAAR1, Fluo-8 calcium, beta-PEA response inhibition;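 active = inhibition above the run cutoff, the mean inhibition of all test compounds plus 3 SD, cut at about 49% in these data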;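 also: beta-PEA stimulus applied at its EC80; loss of beta-PEA calcium signal after compound pretreatment read as receptor desensitization; 0% = DMSO with beta-PEA at EC80 and 100% = DMSO alone without agonist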
Ga16 antag count: nonselective Ga16 antagonism, counter-screen; inhibition, % at 3 µM; shares compounds with TAAR1 ag; CHO-Ga16 ATP-induced calcium, Fluo-8 fluorescence; 2,400 compounds, 39% hits;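 active = inhibition above the plate's mean compound inhibition plus 3 SD, computed per plate, cut at about 22% in these data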;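 also: 0% = EC80 ATP with DMSO and 100% = DMSO wells without ATP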
Active calls of the source: *; / = no result given; ! = repeats disagree.

SMILES | TAAR1 antag | TAAR1 ag | CHO parental Ca | GPR7 antag | OX1R antag-1 | OX1R antag-2 | TAAR1 ag conf | Ga16 ag counter | TAAR1 desensitize | Ga16 antag count
CCOc1ccc(NC(=O)Nc2cc(-c3ccccc3)sc2C(=O)OC)cc1 | 2 | 0 | -25 | 8 | 24 | -32 | / | / | / | /
COc1ccc2sc(N(CCCN(C)C)C(=O)c3ccc(S(=O)(=O)N4CCCC4)cc3)nc2c1 | -33 | 12 | -11 | / | 10 | 1 | / | / | / | /
Cc1ccccc1NC1=C/C(=N\S(=O)(=O)c2cccs2)c2ccccc2C1=O | 24 | 10 | -19 | -7 | 39 | -29 | / | / | / | /
NC(=O)COC(=O)c1ccccc1Nc1ccc(SC(F)F)cc1 | 38 | 43* | -4 | -3 | 28 | -6 | 6 | 9 | 16 | 16
O=C(Cn1[nH]c(=O)c2ccccc2c1=O)OCC(=O)c1ccccc1Cl | 23 | 0 | -7 | / | 7 | -8 | / | / | / | /
CC(=O)N1CCc2cc(S(=O)(=O)NCCCN3CCCCC3)ccc21 | -7 | 1 | -9 | -11 | 3 | -16 | / | / | / | /
CSCCC(NS(=O)(=O)c1ccc2c(c1)OCCO2)C(=O)NCCc1ccccn1 (stereo not drawn) | 3 | 0 | -16 | -2 | 12 | -29 | / | / | / | /
CCN(CC)c1ccc(/C=C2\C(=O)c3ccc(C(=O)O)cc3C2=O)cc1 | 86* | 125* | 51* | 7 | 27 | 87* | 144* | 163* | 89* | 92*
CCOC(=O)c1c(NC(=O)CSc2nnc(C)s2)sc2c1CCCCC2 | -11 | 58* | 52* | 5 | 15 | 54* | 40* | 23* | 12 | 15
COC(=O)[C@]12C[C@H](CC(=O)N3CCCC3)C(=O)N(Cc3ccccc3)C1=C[C@H](C1CCCC1)O[C@@H]2C | 4 | -2 | / | / | / | / | / | / | / | /
CCCCCCOc1ccc(/C(C)=N/NC2=NCCN2)cc1 | 21 | 63* | 5 | 1 | 11 | -1 | 48* | 23* | 37 | 24*
COc1ccc(-c2cc(C(=O)NCc3ccco3)c3ccccc3n2)cc1OC | 39 | 9 | -21 | / | 11 | -21 | / | / | / | /
CCOC(=O)C1=C(C(=O)OCC)C2N(Cc3ccccc3)c3ccccc3[C@@]23C[C@@H](C(=O)OC)N(S(=O)(=O)c2ccc(C(F)(F)F)cc2)C3=N1 (stereo partly drawn) | -25 | 1 | / | / | / | / | / | / | / | /
C=CCOC(=O)C(=O)/C=C/c1coc2ccccc2c1=O | 16 | 53* | 5 | -10 | 13 | -10 | 36 | 23* | -4 | 13
COc1ccc(-n2ccnc(SCC(=O)NCc3ccc(C)cc3)c2=O)cc1Cl | -13 | 5 | -24 | / | 16 | -31 | / | / | / | /
O=C(Cn1nnc2ccccc21)N/N=C\c1cccs1 | 20 | 45* | -1 | 2 | 4 | -3 | 82* | 4 | 43 | 3
Cc1nc(N2CCN(c3ccccc3)CC2)nc2c1C(=O)CC(C)C2 (stereo not drawn) | 2 | 13 | -13 | -14 | 7 | -15 | / | / | / | /
COC(=O)[C@@]1(Cc2ccc(F)cc2)[C@H]2c3cc(C(=O)N(C)C)n(CC4CC4)c3C[C@H]2CN1C(=O)c1ccccc1 | -17 | 26 | / | / | / | / | / | / | / | /
CCCc1nc2c(C)cc(Br)cn2c1Cc1cccc(Cl)c1 | 8 | 1 | / | / | / | / | / | / | / | /
CC1Nc2ncnc(N3CCc4ccccc4C3)c2N(Cc2ccc(Br)cc2)C1=O (stereo not drawn) | 32 | 83* | -20 | / | 19 | -23 | 33 | 2 | 4 | 13
Cn1c(N)c(C(=O)COC(=O)C2(c3ccc(Cl)cc3)CCCC2)c(=O)n(C)c1=O | 8 | 11 | -18 | 9 | 5 | -25 | / | / | / | /
O=C(NCCN1CCOCC1)c1cccc(S(=O)(=O)NCc2ccccc2)c1 | -5 | 2 | -4 | / | 7 | -3 | / | / | / | /
COc1cccc(-c2noc(CCC(=O)NCCc3ccccc3)n2)c1 | 0 | 47* | -8 | -2 | 8 | -26 | 67* | 2 | 23 | 11
Cc1ccccc1C(=O)N[C@@H](CC(C)C)C(=O)N1CCC[C@H]1C(=O)NCc1ccccc1 | -12 | 0 | / | / | / | / | / | / | / | /
Cc1ccccc1CSCC(=O)c1c(N)n(CC(C)C)c(=O)n(C)c1=O | 41 | 29 | -9 | 5 | 24 | -20 | / | / | / | /
SMILES | TAAR1 antag | TAAR1 ag | CHO parental Ca | GPR7 antag | OX1R antag-1 | OX1R antag-2 | TAAR1 ag conf | Ga16 ag counter | TAAR1 desensitize | Ga16 antag count
CC(C)[C@H](NC(=O)[C@H](C)NC(=O)OC(C)(C)C)C(=O)N1CCC2CCN(Cc3ccccc3)CC21 (stereo partly drawn) | -18 | 0 | / | / | / | / | / | / | / | /
FC(F)(F)c1cccnc1Oc1ccc(C2=NCCS2)cc1 | 57* | 84* | -11 | -15 | 8 | -11 | 58* | 58* | 62* | 43*
c1ccc(CCNc2nc(-c3ccccn3)nc3ccccc23)cc1 | 36 | 22 | -6 | -5 | -5 | -22 | / | / | / | /
Cc1nc([N+](=O)[O-])c(Br)n1Cc1ccc(Cl)c(Cl)c1 | 37 | 51* | / | 2 | / | / | 9 | 5 | 18 | 13
CCCCc1c(-c2ccc(OC)c(OC)c2)ncn1CCc1ccccc1OC | 58* | 59* | / | / | / | / | 64* | 7 | 68* | 42*
Cc1ccc(Nc2nc(N)c3ccccc3n2)cc1C | 6 | 68* | / | 0 | / | / | 67* | 2 | 54* | 3
CCN(CC)c1ccc2cc(-c3nc(-c4ccc(OC)cc4)cs3)c(=O)oc2c1 | 105* | 451* | 97* | 13 | 26 | 106* | 355* | 606* | 89* | 96*
CC(/C=N/NC(=O)c1cccnc1)=C\c1ccccc1 | 11 | 8 | -5 | -2 | 16 | 8 | / | / | / | /
COc1ccc(OC)c(/C=C2/Sc3ccccc3C2=O)c1 | 61* | 74* | 37* | -3 | 15 | 57* | 23 | 29* | 45 | 50*
